{"source": "ChEMBL document CHEMBL4837245", "about": "“Discovery of VU6028418: A Highly Selective and Orally Bioavailable M4 Muscarinic Acetylcholine Receptor Antagonist” (ACS Med Chem Lett, 2021)", "key": {"CYP1A2 [1]": {"target": "T1, CYP1A2 (Homo sapiens, UniProt P05177)", "T1 sequence (P05177 whole entry)": "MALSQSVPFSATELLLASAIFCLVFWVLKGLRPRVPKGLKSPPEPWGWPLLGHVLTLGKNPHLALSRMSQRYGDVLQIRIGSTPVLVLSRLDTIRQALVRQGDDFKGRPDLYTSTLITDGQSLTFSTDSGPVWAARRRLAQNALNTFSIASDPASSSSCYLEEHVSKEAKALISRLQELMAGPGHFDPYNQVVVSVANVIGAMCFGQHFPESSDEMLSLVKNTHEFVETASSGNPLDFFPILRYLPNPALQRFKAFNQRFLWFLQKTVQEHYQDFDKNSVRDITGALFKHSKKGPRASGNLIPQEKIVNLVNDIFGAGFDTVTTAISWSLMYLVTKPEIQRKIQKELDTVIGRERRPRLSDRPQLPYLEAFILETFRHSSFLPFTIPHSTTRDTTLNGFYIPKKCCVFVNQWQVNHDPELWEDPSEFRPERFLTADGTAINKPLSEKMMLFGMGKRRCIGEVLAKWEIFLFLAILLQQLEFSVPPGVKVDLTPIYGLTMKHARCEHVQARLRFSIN", "experiment": "Inhibition of CYP1A2 in human liver microsomes using phenacetin as substrate preincubated for 15 mins followed by NADPH addition and measured after 8 mins by LC-MS/MS analysis", "format": "ADME", "conditions": "human, liver microsomes, probe phenacetin; time 23 min; read-out: INH", "how_it_was_run": "(§1)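 Cocktail CYP450 inhibition assay run in human liver microsomes.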"}, "CYP3A4 [2]": {"target": "T2, CYP3A4 (Homo sapiens, UniProt P08684)", "T2 sequence (P08684 whole entry)": "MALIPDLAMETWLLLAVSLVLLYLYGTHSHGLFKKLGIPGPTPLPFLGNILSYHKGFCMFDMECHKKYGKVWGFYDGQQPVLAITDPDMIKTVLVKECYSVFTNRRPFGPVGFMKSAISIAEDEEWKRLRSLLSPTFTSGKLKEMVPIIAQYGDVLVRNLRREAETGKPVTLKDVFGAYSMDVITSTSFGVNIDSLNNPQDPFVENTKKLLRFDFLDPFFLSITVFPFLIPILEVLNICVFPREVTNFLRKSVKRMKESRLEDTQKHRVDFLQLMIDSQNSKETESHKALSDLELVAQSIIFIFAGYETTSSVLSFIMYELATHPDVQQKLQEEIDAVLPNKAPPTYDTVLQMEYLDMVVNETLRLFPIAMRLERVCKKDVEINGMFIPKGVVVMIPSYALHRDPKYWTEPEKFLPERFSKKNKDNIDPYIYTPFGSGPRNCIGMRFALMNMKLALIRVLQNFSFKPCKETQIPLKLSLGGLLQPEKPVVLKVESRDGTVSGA", "experiment": "Inhibition of CYP3A4 in human liver microsomes using midazolam as substrate preincubated for 15 mins followed by NADPH addition and measured after 8 mins by LC-MS/MS analysis", "format": "ADME", "conditions": "human, liver microsomes, probe midazolam; time 23 min; read-out: INH", "how_it_was_run": "as §1"}, "[3]": {"target": "T3, Muscarinic acetylcholine receptor M4 (Homo sapiens, UniProt P08173)", "T3 sequence (P08173 whole entry)": "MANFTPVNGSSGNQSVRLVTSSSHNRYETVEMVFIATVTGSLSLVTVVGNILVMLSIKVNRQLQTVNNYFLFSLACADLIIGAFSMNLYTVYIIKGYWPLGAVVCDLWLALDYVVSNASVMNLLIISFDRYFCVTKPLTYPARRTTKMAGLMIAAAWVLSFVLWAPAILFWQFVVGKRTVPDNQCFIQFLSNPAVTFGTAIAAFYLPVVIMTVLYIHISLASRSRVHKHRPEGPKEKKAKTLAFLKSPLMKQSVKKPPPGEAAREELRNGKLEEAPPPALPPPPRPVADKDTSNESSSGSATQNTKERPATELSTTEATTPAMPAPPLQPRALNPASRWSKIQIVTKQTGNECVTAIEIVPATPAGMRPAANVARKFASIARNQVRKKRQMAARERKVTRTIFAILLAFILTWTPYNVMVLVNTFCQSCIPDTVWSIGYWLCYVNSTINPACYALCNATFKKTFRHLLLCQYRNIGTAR", "experiment": "Antagonist activity at human muscarinic acetylcholine M4 receptor expressed in CHO cells assessed as inhibition of acetylcholine-induced calcium mobilization", "format": "functional, cell-based", "conditions": "read-out: IC50"}, "[4]": {"experiment": "Antagonist activity at human muscarinic acetylcholine M4 receptor expressed in CHO cells assessed as inhibition of acetylcholine-induced calcium mobilization relative to control", "format": "cell-based", "design": "concentration or dose not given beside the values", "conditions": "concentration not given here", "how_it_was_run": "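CHO cells stably transfected with human M4 were pretreated with the compound, then stimulated with an EC80 concentration of acetylcholine. The response was read as calcium mobilization, and IC50 was derived from the concentration-response. Each experiment was run in triplicate.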"}, "[5]": {"experiment": "Tmax in Beagle dog at 3 mg/kg, po measured upto 24 hrs by LC-MS/MS analysis", "format": "ADME, organism-based, Canis lupus familiaris", "conditions": "in vivo", "how_it_was_run": "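Pharmacokinetics in Sprague-Dawley rat, CD-1 mouse and beagle dog. Intravenous dose was 1 mg/kg in each species. Oral doses were given as a suspension: 10 mg/kg in rat, 3 mg/kg in mouse and dog. Each parameter is the mean of two to three animals.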"}, "[6]": {"experiment": "AUC (0 to infinity) in Beagle dog at 3 mg/kg, po measured upto 24 hrs by LC-MS/MS analysis", "format": "ADME, organism-based, Canis lupus familiaris", "design": "route oral, dose 3 mg/kg, time <=24", "conditions": "in vivo", "how_it_was_run": "(§2)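 Single iv and oral (suspension) dosing; iv/po doses 1/10 mg/kg in SD rat, 1/3 mg/kg in CD-1 mouse and beagle dog. Plasma PK parameters are means from two to three animals per species.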"}, "[7]": {"experiment": "Oral bioavailability in CD-1 mouse at 3 mg/kg measured upto 24 hrs by LC-MS/MS analysis", "format": "ADME, organism-based", "conditions": "in vivo", "how_it_was_run": "as §2"}, "[8]": {"experiment": "Oral bioavailability in Beagle dog at 3 mg/kg measured upto 24 hrs by LC-MS/MS analysis", "format": "ADME, organism-based, Canis lupus familiaris", "conditions": "in vivo", "how_it_was_run": "as §2"}, "Rattus norvegicus": {"test_system": "Rattus norvegicus", "experiment": "Reversal of haloperidol-induced catalepsy in rat at 0.3 mg/kg, po relative to control", "format": "functional", "how_it_was_run": "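Rat haloperidol-induced catalepsy model with oral test dosing at 0.3, 1 and 3 mg/kg alongside vehicle-treated controls. Read-out is latency to withdraw, also expressed as % reversal of catalepsy. Groups compared by ANOVA.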"}, "Cytochrome P450 2C9": {"target": "Cytochrome P450 2C9 (Homo sapiens, UniProt P11712)", "sequence (P11712 whole entry)": "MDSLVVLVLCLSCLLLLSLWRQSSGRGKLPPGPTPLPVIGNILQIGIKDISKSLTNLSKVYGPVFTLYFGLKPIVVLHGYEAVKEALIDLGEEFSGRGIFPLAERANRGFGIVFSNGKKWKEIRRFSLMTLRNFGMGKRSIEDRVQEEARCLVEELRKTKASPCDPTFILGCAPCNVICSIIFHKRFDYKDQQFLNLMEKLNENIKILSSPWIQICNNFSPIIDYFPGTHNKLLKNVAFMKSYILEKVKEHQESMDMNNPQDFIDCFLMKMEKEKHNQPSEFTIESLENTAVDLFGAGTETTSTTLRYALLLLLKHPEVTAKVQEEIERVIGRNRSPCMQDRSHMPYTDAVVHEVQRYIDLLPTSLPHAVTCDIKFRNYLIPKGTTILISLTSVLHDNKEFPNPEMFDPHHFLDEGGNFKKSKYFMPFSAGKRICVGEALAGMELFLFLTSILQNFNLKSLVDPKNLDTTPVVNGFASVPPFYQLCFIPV", "experiment": "Time dependent inhibition of CYP2C9 (unknown origin)", "format": "ADME"}, "Cytochrome P450 2C19": {"target": "Cytochrome P450 2C19 (Homo sapiens, UniProt P33261)", "sequence (P33261 whole entry)": "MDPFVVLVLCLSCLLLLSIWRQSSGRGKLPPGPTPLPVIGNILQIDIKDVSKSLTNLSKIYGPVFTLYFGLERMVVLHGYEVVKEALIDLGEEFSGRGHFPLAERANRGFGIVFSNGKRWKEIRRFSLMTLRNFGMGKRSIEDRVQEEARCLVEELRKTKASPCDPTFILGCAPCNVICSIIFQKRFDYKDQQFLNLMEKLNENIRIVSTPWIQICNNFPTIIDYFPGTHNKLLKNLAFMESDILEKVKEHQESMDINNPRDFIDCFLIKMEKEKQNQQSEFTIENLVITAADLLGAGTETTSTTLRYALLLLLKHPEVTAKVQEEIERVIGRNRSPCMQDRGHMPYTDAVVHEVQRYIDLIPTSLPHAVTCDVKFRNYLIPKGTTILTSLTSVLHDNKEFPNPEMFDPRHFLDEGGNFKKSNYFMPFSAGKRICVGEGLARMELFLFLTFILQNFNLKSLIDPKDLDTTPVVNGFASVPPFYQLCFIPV", "experiment": "Time dependent inhibition of CYP2C19 (unknown origin)", "format": "ADME"}, "CYP1A2 [9]": {"target": "T1, CYP1A2", "experiment": "Induction of CYP1A2 in human hepatocytes", "format": "ADME, cell-based, Hepatocyte"}, "CYP2B6": {"target": "CYP2B6 (Homo sapiens, UniProt P20813)", "sequence (P20813 whole entry)": "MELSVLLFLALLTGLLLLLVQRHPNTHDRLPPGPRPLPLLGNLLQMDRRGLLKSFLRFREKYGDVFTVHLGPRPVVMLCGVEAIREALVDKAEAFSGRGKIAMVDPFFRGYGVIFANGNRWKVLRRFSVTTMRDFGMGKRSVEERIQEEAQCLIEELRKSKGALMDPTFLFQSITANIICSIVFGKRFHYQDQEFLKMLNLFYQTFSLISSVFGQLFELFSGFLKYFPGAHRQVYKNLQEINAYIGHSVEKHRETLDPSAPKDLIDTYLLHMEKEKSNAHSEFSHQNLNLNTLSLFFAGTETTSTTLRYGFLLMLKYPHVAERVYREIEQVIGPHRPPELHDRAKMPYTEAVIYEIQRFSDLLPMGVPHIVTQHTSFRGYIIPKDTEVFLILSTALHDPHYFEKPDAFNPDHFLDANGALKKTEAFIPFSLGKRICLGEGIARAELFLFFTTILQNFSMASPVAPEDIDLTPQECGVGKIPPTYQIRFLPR", "experiment": "Induction of CYP2B6 in human hepatocytes", "format": "ADME, cell-based, Hepatocyte"}, "CYP3A4 [10]": {"target": "T2, CYP3A4", "experiment": "Induction of CYP3A4 in human hepatocytes", "format": "ADME, cell-based, Hepatocyte"}}}
{"smiles": "Fc1cc(F)c(F)c(-c2ccc(N[C@H]3C[C@@H]4CN(CC5CCOCC5)C[C@@H]4C3)nn2)c1", "values": [{"measurement": "IC50 at 8 min", "setting": "CYP1A2 [1]", "value": "> 30000", "unit": "nM"}, {"measurement": "IC50 at 8 min", "setting": "CYP3A4 [2]", "value": "> 30000", "unit": "nM"}, {"measurement": "IC50", "setting": "[3]", "value": 4.1, "unit": "nM"}, {"measurement": "inhibition", "setting": "[4]", "value": 3, "unit": "%"}, {"measurement": "inhibition", "setting": "[4]; tested as the 2H-labelled form", "value": 3, "unit": "%"}, {"measurement": "Tmax", "setting": "[5]", "value": 17, "unit": "h"}, {"measurement": "AUC", "setting": "[6]", "value": 1100, "unit": "ng·h/mL"}, {"measurement": "bioavailability", "setting": "[7]", "value": "≥ 100", "unit": "%"}, {"measurement": "bioavailability", "setting": "[8]", "value": 86, "unit": "%"}, {"measurement": "Activity", "setting": "Rattus norvegicus", "value": 26.2, "unit": "%"}, {"measurement": "IC50", "setting": "Cytochrome P450 2C9", "value": "> 100000", "unit": "nM"}, {"measurement": "IC50", "setting": "Cytochrome P450 2C19", "value": "> 100000", "unit": "nM"}, {"measurement": "EC50", "setting": "CYP1A2 [9]", "value": 1900, "unit": "nM"}, {"measurement": "EC50", "setting": "CYP2B6", "value": 1900, "unit": "nM"}, {"measurement": "EC50", "setting": "CYP3A4 [10]", "value": 1900, "unit": "nM"}]}
